# Assay results: ChEMBL document CHEMBL4393701, “Appendix A. dithioloquinolinethiones as new potential multitargeted antibacterial and antifungal agents: Synthesis, biological evaluation and molecular docking studies” (2019)
# Key:
# Salmonella typhimurium [1] = assay: Antibacterial activity against Salmonella typhimurium ATCC 13311 after 24 hrs by iodonitrotetrazolium chloride dye based microdilution method; format: functional, Salmonella enterica subsp. enterica serovar Typhimurium; details: Salmonella enterica, ATCC 13311, 24 h
# In short: (§1)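 Fresh overnight cultures adjusted spectrophotometrically to 1×10^5 CFU/mL, giving 1.0×10^4 CFU per well in tryptic soy broth. Compounds were dissolved in 5% DMSO and tested at 0.001-1.0 mg/ml by serial dilution; 5% DMSO was the negative control. After 24 h at 37 °C, 0.2 mg/mL INT solution was added for 30 min at 37 °C and OD read at 655 nm. MIC is the lowest concentration giving significant growth inhibition versus the positive control. Duplicates, repeated three times.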
# Micrococcus flavus [2] = assay: Bactericidal activity against Micrococcus flavus ATCC 10240 incubated for 24 hrs followed by re-plating on tryptic soy broth; format: functional; details: ATCC 10240, 24 h
# In short: (§2)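 Bacteria were grown in tryptic soy broth, 1.0×10^4 CFU per well, with compounds in 5% DMSO at 0.001-1.0 mg/ml for 24 h at 37 °C. Then 10 µL was subcultured into fresh TSB. MBC is the lowest concentration showing no growth after subculture, taken as 99.5% kill of the original inoculum. Duplicates, repeated three times.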
# Penicillium ochrochloron [3] = assay: Fungicidal activity against Penicillium ochrochloron ATCC 9112 incubated for 72 hrs followed by sub-culturing on broth malt medium and measured after 72 hrs; format: functional; details: ATCC 9112, 72 h
# In short: (§3)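 After 72 h exposure in malt broth, 2 µL from test wells was subcultured into wells holding 100 µL broth and incubated a further 72 h at 28 °C. MFC is the lowest concentration with no visible growth, taken as 99.5% kill of the original inoculum. Three independent experiments in duplicate.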
# Penicillium cyclopium [4] = assay: Antifungal activity against Penicillium verrucosum var. cyclopium food isolate after 72 hrs by microdilution technique; format: functional
# In short: (§4)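 Spores were washed off malt agar with 0.85% saline containing 0.1% Tween 80 and adjusted to about 1.0×10^5 per well. Compounds in 5% DMSO were serially diluted (0.001-1.0 mg/ml) in malt broth with inoculum. Plates were shaken at 160 rpm for 72 h at 28 °C. MIC is the lowest concentration without visible growth under a binocular microscope. Three independent experiments in duplicate.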
# Aspergillus fumigatus [5] = assay: Fungicidal activity against Aspergillus fumigatus ATCC 1022 incubated for 72 hrs followed by sub-culturing on broth malt medium and measured after 72 hrs; format: functional; details: ATCC 1022, 72 h; in short: as §3
# Aspergillus ochraceus [6] = assay: Antifungal activity against Aspergillus ochraceus ATCC 12066 after 72 hrs by microdilution technique; format: functional; details: ATCC 12066, 72 h; in short: as §4
# Aspergillus versicolor [7] = assay: Antifungal activity against Aspergillus versicolor ATCC 11730 after 72 hrs by microdilution method; format: functional; details: ATCC 11730, 72 h; in short: as §4
# Penicillium cyclopium [8] = assay: Fungicidal activity against Penicillium verrucosum var. cyclopium food isolate incubated for 72 hrs followed by sub-culturing on broth malt medium and measured after 72 hrs; format: functional; in short: as §3
# Aspergillus niger [9] = assay: Antifungal activity against Aspergillus niger ATCC 6275 after 72 hrs by microdilution technique; format: functional; details: ATCC 6275, 72 h; in short: as §4
# Aspergillus niger [10] = assay: Fungicidal activity against Aspergillus niger ATCC 6275 incubated for 72 hrs followed by sub-culturing on broth malt medium and measured after 72 hrs; format: functional; details: ATCC 6275, 72 h; in short: as §3
# Aspergillus fumigatus [11] = assay: Antifungal activity against Aspergillus fumigatus ATCC 1022 after 72 hrs by microdilution technique; format: functional; details: ATCC 1022, 72 h; in short: as §4
# Penicillium ochrochloron [12] = assay: Antifungal activity against Penicillium ochrochloron ATCC 9112 after 72 hrs by microdilution technique; format: functional; details: ATCC 9112, 72 h; in short: as §4
# Trichoderma viride [13] = assay: Antifungal activity against Trichoderma viride IAM 5061 after 72 hrs by microdilution technique; format: functional; details: IAM 5061, 72 h; in short: as §4
# [14] = Fungicidal activity against Penicillium funiculosum ATCC 36839 incubated for 72 hrs followed by sub-culturing on broth malt medium and measured after 72 hrs; format: functional; details: Talaromyces pinophilus, ATCC 36839, 72 h; in short: as §3
# Aspergillus versicolor [15] = assay: Fungicidal activity against Aspergillus versicolor ATCC 11730 incubated for 72 hrs followed by sub-culturing on broth malt medium and measured after 72 hrs; format: functional; details: ATCC 11730, 72 h; in short: as §3
# Bacillus cereus [16] = assay: Bactericidal activity against Bacillus cereus clinical isolate incubated for 24 hrs followed by re-plating on tryptic soy broth; format: functional; in short: as §2
# Listeria monocytogenes [17] = assay: Antibacterial activity against Listeria monocytogenes NCTC 7973 after 24 hrs by iodonitrotetrazolium chloride dye based microdilution method; format: functional; details: NCTC 7973, 24 h; in short: as §1
# Enterobacter cloacae [18] = assay: Bactericidal activity against Enterobacter cloacae incubated for 24 hrs followed by re-plating on tryptic soy broth; format: functional; in short: as §2
# Enterobacter cloacae [19] = assay: Antibacterial activity against Enterobacter cloacae clinical isolate after 24 hrs by iodonitrotetrazolium chloride dye based microdilution method; format: functional; in short: as §1
# Salmonella typhimurium [20] = assay: Bactericidal activity against Salmonella typhimurium ATCC 13311 incubated for 24 hrs followed by re-plating on tryptic soy broth; format: functional, Salmonella enterica subsp. enterica serovar Typhimurium; details: Salmonella enterica, ATCC 13311, 24 h; in short: as §2
# Pseudomonas aeruginosa [21] = assay: Antibacterial activity against Pseudomonas aeruginosa ATCC 27853 after 24 hrs by iodonitrotetrazolium chloride dye based microdilution method; format: functional; details: ATCC 27853, 24 h; in short: as §1
# Bacillus cereus [22] = assay: Antibacterial activity against Bacillus cereus clinical isolate after 24 hrs by iodonitrotetrazolium chloride dye based microdilution assay; format: functional; in short: as §1
# Escherichia coli [23] = assay: Antibacterial activity against Escherichia coli ATCC 35210 after 24 hrs by iodonitrotetrazolium chloride dye based microdilution method; format: functional; details: ATCC 35210, 24 h; in short: as §1
# Pseudomonas aeruginosa [24] = assay: Bactericidal activity against Pseudomonas aeruginosa ATCC 27853 incubated for 24 hrs followed by re-plating on tryptic soy broth; format: functional; details: ATCC 27853, 24 h; in short: as §2
# Escherichia coli [25] = assay: Bactericidal activity against Escherichia coli ATCC 35210 incubated for 24 hrs followed by re-plating on tryptic soy broth; format: functional; details: ATCC 35210, 24 h; in short: as §2
# Micrococcus flavus [26] = assay: Antibacterial activity against Micrococcus flavus ATCC 10240 after 24 hrs by iodonitrotetrazolium chloride dye based microdilution method; format: functional; details: ATCC 10240, 24 h; in short: as §1
# Trichoderma viride [27] = assay: Fungicidal activity against Trichoderma viride IAM 5061 incubated for 72 hrs followed by sub-culturing on broth malt medium and measured after 72 hrs; format: functional; details: IAM 5061, 72 h; in short: as §3
# Staphylococcus aureus [28] = assay: Bactericidal activity against Staphylococcus aureus ATCC 6538 incubated for 24 hrs followed by re-plating on tryptic soy broth; format: functional; details: ATCC 6538, 24 h; in short: as §2
# Staphylococcus aureus [29] = assay: Antibacterial activity against Staphylococcus aureus ATCC 6538 after 24 hrs by iodonitrotetrazolium chloride dye based microdilution method; format: functional; details: ATCC 6538, 24 h; in short: as §1
# [30] = Antifungal activity against Penicillium funiculosum ATCC 36839 after 72 hrs by microdilution technique; format: functional; details: Talaromyces pinophilus, ATCC 36839, 72 h; in short: as §4
# Listeria monocytogenes [31] = assay: Bactericidal activity against Listeria monocytogenes NCTC 7973 incubated for 24 hrs followed by re-plating on tryptic soy broth; format: functional; details: NCTC 7973, 24 h; in short: as §2
# Aspergillus ochraceus [32] = assay: Fungicidal activity against Aspergillus ochraceus ATCC 12066 incubated for 72 hrs followed by sub-culturing on broth malt medium and measured after 72 hrs; format: functional; details: ATCC 12066, 72 h; in short: as §3
Structure (SMILES),MIC (Salmonella typhimurium [1]) [µM],MBC (Micrococcus flavus [2]) [µM],MFC (Penicillium ochrochloron [3]) [×10⁻² mM],MIC (Penicillium cyclopium [4]) [×10⁻² mM],MFC (Aspergillus fumigatus [5]) [×10⁻² mM],MIC (Aspergillus ochraceus [6]) [×10⁻² mM],MIC (Aspergillus versicolor [7]) [×10⁻² mM],MFC (Penicillium cyclopium [8]) [×10⁻² mM],MIC (Aspergillus niger [9]) [×10⁻² mM],MFC (Aspergillus niger [10]) [×10⁻² mM],MIC (Aspergillus fumigatus [11]) [×10⁻² mM],MIC (Penicillium ochrochloron [12]) [×10⁻² mM],MIC (Trichoderma viride [13]) [×10⁻² mM],MFC [14] [×10⁻² mM],MFC (Aspergillus versicolor [15]) [×10⁻² mM],MBC (Bacillus cereus [16]) [µM],MIC (Listeria monocytogenes [17]) [µM],MBC (Enterobacter cloacae [18]) [µM],MIC (Enterobacter cloacae [19]) [µM],MBC (Salmonella typhimurium [20]) [µM],further results
CCOc1ccc2c(c1)-c1c(ssc1=S)C(C)(C)N2,29.5,59,1.57,8.85,11.8,11.8,5.9,23.6,4.32,11.8,5.9,0.79,1.18,23.6,11.8,59,29.5,59,29.5,59,MIC (Pseudomonas aeruginosa [21]): 29.5 µM; MIC (Bacillus cereus [22]): 29.5 µM; MIC (Escherichia coli [23]): 29.5 µM; MBC (Pseudomonas aeruginosa [24]): 59 µM; MBC (Escherichia coli [25]): 59 µM; MIC (Micrococcus flavus [26]): 29.5 µM; MFC (Trichoderma viride [27]): 2.95 ×10⁻² mM; MBC (Staphylococcus aureus [28]): 59 µM; MIC (Staphylococcus aureus [29]): 29.5 µM; MIC [30]: 11.8 ×10⁻² mM; MBC (Listeria monocytogenes [31]): 59 µM; MFC (Aspergillus ochraceus [32]): 23.6 ×10⁻² mM
CC1(C)c2ssc(=S)c2-c2ccccc2N1C(=O)CN1C(=O)CCC1=O,37.1,74.2,1.98,14.8,14.8,14.8,14.8,29.7,7.42,14.8,11.1,0.99,1.48,29.7,29.7,74.2,37.1,74.2,37.1,74.2,MIC (Pseudomonas aeruginosa [21]): 37.1 µM; MIC (Bacillus cereus [22]): 37.1 µM; MIC (Escherichia coli [23]): 37.1 µM; MBC (Pseudomonas aeruginosa [24]): 74.2 µM; MBC (Escherichia coli [25]): 74.2 µM; MIC (Micrococcus flavus [26]): 37.1 µM; MFC (Trichoderma viride [27]): 1.98 ×10⁻² mM; MBC (Staphylococcus aureus [28]): 74.2 µM; MIC (Staphylococcus aureus [29]): 37.1 µM; MIC [30]: 11.1 ×10⁻² mM; MBC (Listeria monocytogenes [31]): 74.2 µM; MFC (Aspergillus ochraceus [32]): 29.7 ×10⁻² mM
